SMILES strings stand for the structures. Several values for one entry are separate records, joined by “and”; a condition that tells them apart may be missing. Equal entries are not always repeated. Where two headings read alike, the source gives them in different places.

The conditions of data set [1]: cited from earlier work.
Data set [2] is classed as in vivo, human. As to conditions: Cohort 1, boceprevir 800 mg every 8 h + dolutegravir 50 mg once daily (n = 15); geometric mean (%CVb). In a few lines: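 Cohort 1 took 800 mg oral boceprevir three times daily with 50 mg dolutegravir daily for 10 days, with moderate-fat meals. Plasma was acidified with phosphoric acid, and the stereoisomers were extracted by solid-phase extraction. Analysis was LC-MS/MS with heated nebulizer, positive ion mode, calibrated 0.0052–5.2 and 0.0048–4.8 μg ml−1. Parameters came from noncompartmental steady-state analysis, reported as geometric means (%CVb) and median Tmax, and were compared with label values without statistics.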

For data set [3] the following is noted: previous dolutegravir clinical studies; cited from earlier work.
The format of data set [4] is in vivo, human. The conditions noted are these: for Cmin / AUC / Cmax / concentration at 24 h / half-life: geometric mean (95% CI); for AUC / Cmax / concentration at 24 h / half-life: both, human, plasma, oral; for AUC: AUC0–τ; for concentration at 24 h: Cτ. The method, boiled down: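 Healthy adults took 50 mg oral dolutegravir once daily with a morning moderate-fat meal, alone for 5 days. They then continued for 10 days with boceprevir 800 mg or telaprevir 750 mg three times daily, with no washout. Plasma was assayed by validated LC-MS/MS. Noncompartmental parameters used actual sampling times, with Cτ taken at 24 h postdose. Log-transformed AUC0–τ, Cmax and Cτ were analysed by mixed-model ANOVA (subject random, treatment fixed). Results were given as GLS mean ratios with 95% CI versus dolutegravir alone.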

A short description of data set [5]: Safety: adverse events in healthy adult subjects. In kind it is in vivo, human. As to conditions: dolutegravir n = 32, combinations n = 16 each. The method, boiled down:
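Healthy adults aged 18–65 were randomised into two cohorts of 16. Period 1: 50 mg dolutegravir once daily for 5 days. Period 2, with no washout: Cohort 1 added boceprevir 800 mg three times daily, Cohort 2 added telaprevir 750 mg three times daily, both for 10 days. Doses were given with moderate-fat meals (30% fat, 600 calories). Adverse events were recorded and graded for intensity and drug relatedness.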

The format of data set [6] is in vivo, human. The conditions noted are these: Cohort 2, telaprevir 750 mg every 8 h + dolutegravir 50 mg once daily (n = 15). The method, boiled down: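 Cohort 2 took 750 mg oral telaprevir three times daily with 50 mg dolutegravir daily for 10 days, with moderate-fat meals. Plasma was acidified with phosphoric acid, and (S)-telaprevir was extracted by supported liquid extraction. Analysis was LC-MS/MS with TurboIonSpray, positive ion mode, calibrated 0.1–20 μg ml−1. Steady-state parameters came from noncompartmental analysis and were compared with label data without formal statistics.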

For data set [7] the following is noted: cited from earlier work. The source holds these as a separate data set.
Setting [8] is: Boceprevir alone, historical, ref Boceprevir package insert, 2013.
The mark [9] stands for this setting: Cohort 1, dolutegravir 50 mg once daily + boceprevir 800 mg every 8 h, Period 2 (n = 13).
Where [10] appears, read: Cohort 1, dolutegravir + boceprevir vs. dolutegravir.
[11] abbreviates: Cohort 2, dolutegravir 50 mg once daily + telaprevir 750 mg every 8 h, Period 2 (n = 15).
Setting [12] is: Cohort 2, dolutegravir + telaprevir vs. dolutegravir.
[13] abbreviates: 50 mg, Cohort 1, dolutegravir 50 mg once daily alone, Period 1 (n = 16).
[14] abbreviates: 50 mg, Cohort 2, dolutegravir 50 mg once daily alone, Period 1 (n = 16).
Setting [15] is: coadministration with telaprevir vs dolutegravir alone.
Where [16] appears, read: Telaprevir alone, historical, ref Telaprevir package insert, 2013.

A word on the Cmax: it is the maximum level reached in the sampled fluid or tissue. Broadly, the half-life is the time needed for the level to fall by half in the phase considered. In the case of `CC(C)(C)NC(=O)N[C@H](C(=O)N1C[C@H]2[C@@H]([C@H]1C(=O)NC(CC1CCC1)C(=O)C(N)=O)C2(C)C)C(C)(C)C` (stereo partly shown) [Boceprevir, boceprevir], in data set [1] (setting [8]), the “AUC0–τ” value was 5408 ng·h/mL, the Cmax is 1723 ng/mL and the Cmin was 80 ng/mL. Besides, in data set [1], the half-life was 3 to 4 h. In addition, in data set [2], the Cmin is 0.07 (23) μg ml^−1 and the Cτ is listed as 0.08 (35) μg ml^−1.

A word on the AUC: it is concentration integrated over time. Regarding `C[C@@H]1CCO[C@H]2Cn3cc(C(=O)NCc4ccc(F)cc4F)c(=O)c(O)c3C(=O)N12` [Dolutegravir], the “Elevated alanine aminotransferase, frequency” value in data set [3] was <1–2 % of subjects. Further, in data set [4] (setting [9]), the Cmin was 1.36 (1.10, 1.68) μg ml^−1; the AUC amounted to 65300 ng·h/mL; the Cmax amounted to 4820 ng/mL; the concentration at 24 h turned out to be 1400 ng/mL. For the same compound, the Cmin in data set [4] (Cohort 1, dolutegravir 50 mg once daily alone, Period 1 (n = 16)) is listed as 1.00 (0.79, 1.25) μg ml^−1. Moreover, in data set [4] (setting [10]), the “AUC0–τ GLS mean ratio (95% CI)” value is given as 1.07 (0.924, 1.234); the “Cmax GLS mean ratio (95% CI)” value was 1.05 (0.941, 1.176); the “Cmin GLS mean ratio (95% CI)” value is reported as 1.36 (1.106, 1.684); the “Cτ GLS mean ratio (95% CI)” value is reported as 1.08 (0.878, 1.329). The “t1/2 GLS mean ratio (95% CI)” value in data set [4] (setting [10]) is listed as 1.05 (0.940, 1.166). For the same compound, in data set [4] (setting [11]), the Cmin was 2.03 (1.73, 2.38) μg ml^−1; the AUC was 84200 ng·h/mL; the Cmax worked out at 5810 ng/mL; the concentration at 24 h came to 2090 ng/mL. Besides, the Cmin in data set [4] (Cohort 2, dolutegravir 50 mg once daily alone, Period 1 (n = 16)) was 1.18 (0.96, 1.46) μg ml^−1. Further, in data set [4] (setting [12]), the “AUC0–τ GLS mean ratio (95% CI)” value is listed as 1.25 (1.183, 1.327); the “Cmax GLS mean ratio (95% CI)” value is 1.19 (1.096, 1.282); the “Cmin GLS mean ratio (95% CI)” value is 1.76 (1.570, 1.963); the “Cτ GLS mean ratio (95% CI)” value is on record as 1.37 (1.274, 1.468). Also, the “t1/2 GLS mean ratio (95% CI)” value in data set [4] (setting [12]) is given as 1.18 (1.061, 1.305). In data set [4] (setting [13]), this compound showed an AUC of 61500 ng·h/mL, a Cmax of 4620 ng/mL and a concentration at 24 h of 1310 ng/mL. In data set [4] (setting [14]), the AUC stood at 68900 ng·h/mL, the Cmax came out at 4990 ng/mL and the concentration at 24 h is 1590 ng/mL. Besides, the half-life in data set [4] (50 mg, t1/2, Cohort 1, dolutegravir 50 mg once daily alone, Period 1 (n = 16)) was 13.2 h. In data set [4] (50 mg, t1/2, Cohort 2, dolutegravir 50 mg once daily alone, Period 1 (n = 16)), the half-life was 14.5 h. For the same compound, in data set [4] (t1/2, Cohort 1, dolutegravir 50 mg once daily + boceprevir 800 mg every 8 h, Period 2 (n = 13)), the half-life was 13.8 h. Moreover, in data set [4] (t1/2, Cohort 2, dolutegravir 50 mg once daily + telaprevir 750 mg every 8 h, Period 2 (n = 14)), the half-life is 16.7 h. The “change (increase) in dolutegravir Cτ” value in data set [4] (coadministration with boceprevir vs dolutegravir alone) was 8% and < 10%. Also, in data set [4] (setting [15]), the “increase in dolutegravir AUC0–τ” value is recorded as 25%, the “increase in dolutegravir Cmax” value amounted to 19% and the “increase in dolutegravir Cτ” value worked out at 37%. For the same compound, the “change in dolutegravir exposure” value in data set [4] (with boceprevir) turned out to be 7%. In addition, in data set [4] (with telaprevir), the “change in dolutegravir exposure” value was 25%. In data set [5], the “All adverse events: Abdominal pain” value is on record as 0 n (%), the “All adverse events: Anal haemorrhage” value is on record as 0 n (%), the “All adverse events: Anorectal discomfort” value was 0 n (%) and the “All adverse events: Any adverse event” value is listed as 4 (13) n (%). Also, in data set [5], the “All adverse events: Dysgeusia” value is given as 0 n (%), the “All adverse events: Haemorrhoids” value is 0 n (%), the “All adverse events: Headache” value is given as 2 (6) n (%) and the “All adverse events: Maculopapular rash” value is on record as 1 (3) n (%). In data set [5], the “Drug-related adverse events: Abdominal pain” value is 0 n (%), the “Drug-related adverse events: Any adverse event” value is 2 (6) n (%), the “Drug-related adverse events: Dysgeusia” value was 0 n (%) and the “Drug-related adverse events: Headache” value is listed as 1 (3) n (%). Moreover, in data set [5], the “Drug-related adverse events: Maculopapular rash” value is 1 (3) n (%) and the “Subjects withdrawn because of AEs” value is listed as 0 n (%).

On to `CCC[C@H](NC(=O)[C@@H]1[C@H]2CCC[C@H]2CN1C(=O)[C@@H](NC(=O)[C@@H](NC(=O)c1cnccn1)C1CCCCC1)C(C)(C)C)C(=O)C(=O)NC1CC1` [Telaprevir, telaprevir], for which, in data set [6] (geometric mean (%CVb)), the Cmin is 1.72 (25) μg ml^−1 and the Cτ is 1.75 (26) μg ml^−1. In addition, in data set [6] (median (range)), the Tmax is 3.00 (2.0, 4.0) h. Also, in data set [7] (setting [16]), the “AUC0–τ” value was 22300 ng·h/mL, the Cmax was 3510 ng/mL and the Cmin was 2030 ng/mL. Besides, the half-life in data set [7] was 9 to 10 h.
